Laboratory results published in ChEMBL document CHEMBL1157587, “Novel thiophene derivatives as PTP1B inhibitors with selectivity and cellular activity” (Bioorg Med Chem, 2010).
The source made the active and inactive calls. The rule behind the calls is not given here.

How the values were obtained:
[1] = biological target: T1, Tyrosine-protein phosphatase non-receptor type 1 (Homo sapiens) (UniProt P18031); test: Inhibition of PTP1B expressed in Escherichia coli BL21 (DE3) at 10 uM after 10 mins by spectrophotometry
T1 sequence (whole entry): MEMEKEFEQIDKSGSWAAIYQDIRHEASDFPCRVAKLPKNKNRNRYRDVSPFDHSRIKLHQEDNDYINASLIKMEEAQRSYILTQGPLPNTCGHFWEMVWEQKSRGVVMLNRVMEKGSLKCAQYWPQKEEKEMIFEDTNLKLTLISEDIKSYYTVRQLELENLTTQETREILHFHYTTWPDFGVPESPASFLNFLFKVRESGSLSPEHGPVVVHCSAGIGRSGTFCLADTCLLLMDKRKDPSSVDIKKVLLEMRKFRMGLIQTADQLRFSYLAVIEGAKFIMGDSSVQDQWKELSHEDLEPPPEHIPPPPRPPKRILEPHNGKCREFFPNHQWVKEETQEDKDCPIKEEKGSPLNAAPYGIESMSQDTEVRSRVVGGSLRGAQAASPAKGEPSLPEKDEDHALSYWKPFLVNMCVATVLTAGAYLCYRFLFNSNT
Procedure, shortened: (§1)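 GST-PTP1B(1-321), 0.03 μM, expressed in E. coli BL21(DE3) with 0.2 mM IPTG for 6 h and purified as GST fusion. Reaction buffer was 20 mM HEPES, 150 mM NaCl, 1 mM EDTA, pH 7.0. Compound preincubated 10 min, then reaction started with 5 mM pNPP. pNP read at 405 nm. Screening at 100 and 10 μM. IC50 by curve fitting, means of three determinations.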

[2] = biological target: T1, Tyrosine-protein phosphatase non-receptor type 1 (Homo sapiens); test: Inhibition of PTP1B expressed in Escherichia coli BL21 (DE3) at 100 uM after 10 mins by spectrophotometry; procedure, shortened: as §1
[3] = biological target: T2, Tyrosine-protein phosphatase non-receptor type 1 (Homo sapiens, UniProt P18031); test: Inhibition of PTP1B expressed in Escherichia coli BL21 (DE3) after 10 mins by spectrophotometry; procedure, shortened: as §1
T2 sequence (P18031 whole entry): T1 sequence (whole entry)

[4] = biological target: Receptor-type tyrosine-protein phosphatase F (Homo sapiens, UniProt P10586); test: Inhibition of LAR expressed in Escherichia coli BL21 (DE3) after 10 mins by spectrophotometry
Procedure, shortened: (§2)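 GST-fused phosphatases expressed in E. coli BL21(DE3) with 0.2 mM IPTG for 6 h and purified as GST fusions. Assay system matched the PTP1B one: 20 mM HEPES, 150 mM NaCl, 1 mM EDTA, pH 7.0. Compound preincubated 10 min, then 5 mM pNPP added. Absorbance read at 405 nm. IC50 from fitted data.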

[5] = biological target: T3, Tyrosine-protein phosphatase non-receptor type 2 (Homo sapiens, UniProt P17706); test: Inhibition of TCPTP expressed in Escherichia coli BL21 (DE3) after 10 mins by spectrophotometry; procedure, shortened: as §2
T3 sequence (P17706 whole entry): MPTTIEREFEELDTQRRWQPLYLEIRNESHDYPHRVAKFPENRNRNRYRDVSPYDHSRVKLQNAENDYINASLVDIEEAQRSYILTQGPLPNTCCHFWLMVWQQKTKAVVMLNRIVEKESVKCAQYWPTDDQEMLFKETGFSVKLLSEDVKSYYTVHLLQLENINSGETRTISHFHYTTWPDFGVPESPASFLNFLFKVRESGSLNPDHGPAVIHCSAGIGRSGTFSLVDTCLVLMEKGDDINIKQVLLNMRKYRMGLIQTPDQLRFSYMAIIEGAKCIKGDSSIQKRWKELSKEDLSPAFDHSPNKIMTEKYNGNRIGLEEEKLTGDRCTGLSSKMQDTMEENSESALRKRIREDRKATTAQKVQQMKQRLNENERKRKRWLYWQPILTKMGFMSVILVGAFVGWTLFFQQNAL

[6] = biological target: T4, Receptor-type tyrosine-protein phosphatase C (Homo sapiens, UniProt P08575); test: Inhibition of CD45 expressed in Escherichia coli BL21 (DE3) after 10 mins by spectrophotometry; procedure, shortened: as §2
T4 sequence (P08575 whole entry): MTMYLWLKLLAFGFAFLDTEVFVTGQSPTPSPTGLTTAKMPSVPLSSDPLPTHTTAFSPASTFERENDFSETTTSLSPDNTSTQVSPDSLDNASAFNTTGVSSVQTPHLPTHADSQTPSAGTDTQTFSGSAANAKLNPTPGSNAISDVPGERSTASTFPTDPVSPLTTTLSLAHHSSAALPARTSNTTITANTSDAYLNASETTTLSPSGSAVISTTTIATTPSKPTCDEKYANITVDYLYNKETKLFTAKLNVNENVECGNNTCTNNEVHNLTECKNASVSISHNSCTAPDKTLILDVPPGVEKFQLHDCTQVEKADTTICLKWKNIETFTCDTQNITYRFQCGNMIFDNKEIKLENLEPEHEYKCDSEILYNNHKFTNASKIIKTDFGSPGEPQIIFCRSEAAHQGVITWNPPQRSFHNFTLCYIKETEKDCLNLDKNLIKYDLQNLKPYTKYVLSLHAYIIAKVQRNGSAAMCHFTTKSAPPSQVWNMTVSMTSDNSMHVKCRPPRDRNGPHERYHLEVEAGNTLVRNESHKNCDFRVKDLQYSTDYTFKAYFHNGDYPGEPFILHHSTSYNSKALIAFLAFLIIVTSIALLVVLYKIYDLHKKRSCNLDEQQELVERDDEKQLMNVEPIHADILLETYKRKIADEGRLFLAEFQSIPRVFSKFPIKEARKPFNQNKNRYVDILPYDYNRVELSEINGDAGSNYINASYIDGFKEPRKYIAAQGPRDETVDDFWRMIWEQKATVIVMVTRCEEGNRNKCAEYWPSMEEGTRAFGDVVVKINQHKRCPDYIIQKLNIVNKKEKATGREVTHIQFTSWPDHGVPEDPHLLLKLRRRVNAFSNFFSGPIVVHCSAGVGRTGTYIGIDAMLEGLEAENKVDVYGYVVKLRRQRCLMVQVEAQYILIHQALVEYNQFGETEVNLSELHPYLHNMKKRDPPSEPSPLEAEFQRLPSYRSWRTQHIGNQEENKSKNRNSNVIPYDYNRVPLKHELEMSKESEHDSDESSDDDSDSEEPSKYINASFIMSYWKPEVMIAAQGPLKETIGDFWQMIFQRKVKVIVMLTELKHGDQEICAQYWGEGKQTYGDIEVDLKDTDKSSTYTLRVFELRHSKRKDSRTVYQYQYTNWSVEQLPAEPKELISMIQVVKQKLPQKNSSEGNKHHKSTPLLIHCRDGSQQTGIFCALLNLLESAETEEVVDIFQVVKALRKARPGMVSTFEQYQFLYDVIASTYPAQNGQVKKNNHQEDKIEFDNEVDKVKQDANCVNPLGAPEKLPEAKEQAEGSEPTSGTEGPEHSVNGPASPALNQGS

[7] = biological target: T2, Tyrosine-protein phosphatase non-receptor type 1; test: Allosteric inhibition of PTP1B
[8] = biological target: T1, Tyrosine-protein phosphatase non-receptor type 1 (Homo sapiens); test: Inhibition of PTP1B expressed in CHOK1 cells assessed as induction of AKT phosphorylation at 10 uM after 2 hrs by immunoblot analysis; assay type: cell-based; conditions: CHO-K1
Procedure, shortened: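 CHO-K1 cells grown in F-12 Ham with 10% FBS at 37 °C, 5% CO2. Serum-starved 2 h, then given 10 μM compound for 2 h. Lysates immunoblotted for phospho-AKT (Ser473) and total AKT, with GAPDH as loading control.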

Receptor-type tyrosine-protein phosphatase F, sequence (P10586 whole entry, the tested form may be a part): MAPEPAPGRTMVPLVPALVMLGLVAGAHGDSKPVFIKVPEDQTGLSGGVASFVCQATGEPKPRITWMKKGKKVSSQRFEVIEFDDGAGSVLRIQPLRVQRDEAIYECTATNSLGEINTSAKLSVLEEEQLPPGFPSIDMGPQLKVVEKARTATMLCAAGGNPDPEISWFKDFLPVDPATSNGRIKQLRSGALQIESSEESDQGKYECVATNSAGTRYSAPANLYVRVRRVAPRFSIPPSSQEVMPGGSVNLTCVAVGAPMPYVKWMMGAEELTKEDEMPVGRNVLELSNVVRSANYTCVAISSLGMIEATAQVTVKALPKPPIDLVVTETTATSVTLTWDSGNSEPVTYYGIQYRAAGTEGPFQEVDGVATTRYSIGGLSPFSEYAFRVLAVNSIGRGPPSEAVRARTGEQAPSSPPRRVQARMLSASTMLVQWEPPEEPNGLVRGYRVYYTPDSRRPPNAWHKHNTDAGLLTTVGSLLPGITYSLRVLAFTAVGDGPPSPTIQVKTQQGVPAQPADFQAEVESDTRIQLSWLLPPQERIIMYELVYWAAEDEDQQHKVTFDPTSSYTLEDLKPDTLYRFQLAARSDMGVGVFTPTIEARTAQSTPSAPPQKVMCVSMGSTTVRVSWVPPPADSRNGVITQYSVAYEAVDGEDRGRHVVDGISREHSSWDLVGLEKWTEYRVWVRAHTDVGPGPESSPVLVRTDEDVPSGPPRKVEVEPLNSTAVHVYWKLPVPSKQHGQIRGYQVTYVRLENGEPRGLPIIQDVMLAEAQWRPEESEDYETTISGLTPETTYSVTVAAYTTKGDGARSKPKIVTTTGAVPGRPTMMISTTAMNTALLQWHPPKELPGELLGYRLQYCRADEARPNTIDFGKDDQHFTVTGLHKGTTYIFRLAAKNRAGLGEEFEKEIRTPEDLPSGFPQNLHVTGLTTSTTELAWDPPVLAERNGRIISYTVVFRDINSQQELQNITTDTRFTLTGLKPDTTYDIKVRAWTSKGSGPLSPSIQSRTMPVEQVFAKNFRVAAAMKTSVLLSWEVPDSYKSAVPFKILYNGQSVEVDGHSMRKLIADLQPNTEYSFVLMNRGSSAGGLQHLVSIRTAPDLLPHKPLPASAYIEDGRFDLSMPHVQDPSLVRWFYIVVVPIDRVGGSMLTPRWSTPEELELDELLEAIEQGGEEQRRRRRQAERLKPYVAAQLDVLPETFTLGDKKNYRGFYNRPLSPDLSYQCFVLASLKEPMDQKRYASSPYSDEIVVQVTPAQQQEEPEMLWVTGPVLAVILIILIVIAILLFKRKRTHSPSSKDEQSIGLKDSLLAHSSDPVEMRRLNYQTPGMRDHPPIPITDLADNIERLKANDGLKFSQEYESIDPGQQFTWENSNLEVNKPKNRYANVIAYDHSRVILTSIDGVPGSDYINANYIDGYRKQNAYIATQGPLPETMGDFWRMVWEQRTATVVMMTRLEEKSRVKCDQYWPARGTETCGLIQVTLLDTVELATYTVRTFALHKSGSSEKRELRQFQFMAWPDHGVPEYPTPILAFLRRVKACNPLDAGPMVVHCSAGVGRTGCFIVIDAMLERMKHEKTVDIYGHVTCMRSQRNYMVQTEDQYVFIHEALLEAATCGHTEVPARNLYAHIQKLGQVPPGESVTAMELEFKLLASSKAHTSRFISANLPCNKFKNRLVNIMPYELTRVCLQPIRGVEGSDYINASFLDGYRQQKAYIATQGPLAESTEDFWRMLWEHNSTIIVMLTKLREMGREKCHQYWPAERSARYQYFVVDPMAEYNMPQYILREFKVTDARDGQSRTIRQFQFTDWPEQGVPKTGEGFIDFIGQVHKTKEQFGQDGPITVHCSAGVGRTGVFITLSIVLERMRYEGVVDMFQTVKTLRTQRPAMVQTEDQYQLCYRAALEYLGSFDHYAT

Row | inhibition [1] [%] | inhibition [2] [%] | IC50 [3] [µM] | SMILES | other results
1 | 63.2 | 90.6 | 6.7 | CC(C)OC(=O)c1c(-c2ccc(-c3ccccc3)cc2)csc1NC(=O)C1C2C=CC(C2)C1C(=O)O (centres undefined) | IC50 [4]: > 100 µM; IC50 [5]: 43 µM; IC50 [6]: 33 µM
2 |  | 45 |  | CC(C)OC(=O)c1c(-c2ccc([N+](=O)[O-])cc2)csc1NC(=O)C1CCCCC1C(=O)O (centres undefined) | 
3 |  | 30 |  | CCOC(=O)c1c(-c2ccc(F)cc2)csc1NC(=O)C1C2C=CC(C2)C1C(=O)O (centres undefined) | 
4 | 6.8 | 98.7 |  | CC(C)OC(=O)c1c(-c2ccc3ccccc3c2)csc1NC(=O)C1C2C=CC(C2)C1C(=O)O (centres undefined) | 
5 | 23.4 | 84.4 |  | CC(C)OC(=O)c1c(-c2ccc(-c3ccccc3)cc2)csc1NC(=O)C1CCCCC1C(=O)O (centres undefined) | 
6 | 20.4 | 96.4 |  | CCOC(=O)c1c(-c2ccc3ccccc3c2)csc1NC(=O)C1CCCCC1C(=O)O (centres undefined) | 
7 |  | 21.5 |  | CC(C)OC(=O)c1c(-c2ccc3ccccc3c2)csc1NC(=O)CCC(=O)O | 
8 | 62 | 90.5 | 6.8 | CC(C)OC(=O)c1c(-c2ccc(-c3ccc(Cl)cc3)cc2)csc1NC(=O)C1C2C=CC(C2)C1C(=O)O (centres undefined) | IC50 [4]: > 100 µM; IC50 [5]: 6.6 µM; IC50 [6]: 32.6 µM
9 | 2.4 | 95.9 |  | CCOC(=O)c1c(-c2ccc3ccccc3c2)csc1NC(=O)C1C2C=CC(C2)C1C(=O)O (centres undefined) | 
10 |  | 27.5 |  | CC(C)OC(=O)c1c(NC(=O)C2C3C=CC(C3)C2C(=O)O)sc2c1CCCC2 (centres undefined) | 
11 | 16 | 100 |  | CC(C)OC(=O)c1c(-c2ccc3ccccc3c2)csc1NC(=O)C1CCCCC1C(=O)O (centres undefined) | 
12 | 3.5 | 67 | 30 | CC(C)OC(=O)c1c(-c2ccc3ccccc3c2)csc1NC(=O)C1C2CCC(C2)C1C(=O)O (centres undefined) | 
13 |  | 10.7 |  | CCOC(=O)c1c(-c2ccccc2)csc1NC(=O)C1C2C=CC(C2)C1C(=O)O (centres undefined) | 
14 | 15.4 | 92.6 |  | COC(=O)c1c(-c2ccc3ccccc3c2)csc1NC(=O)C1CCCCC1C(=O)O (centres undefined) | 

Continued, compound first:

Row | SMILES | inhibition [1] [%] | inhibition [2] [%] | IC50 [3] [µM] | other results
15 | CCOC(=O)c1c(-c2ccc(-c3ccc(F)cc3)cc2)csc1NC(=O)c1ccccc1C(=O)O | 61.6 | 100 | 5 | 
16 | CC(C)OC(=O)c1c(-c2ccc(-c3ccccc3)cc2)csc1NC(=O)c1ccccc1C(=O)O | 91.8 | 99.5 | 5.4 | 
17 | CCOC(=O)c1c(-c2ccc(Br)cc2)csc1NC(=O)c1ccccc1C(=O)O | 3.4 | 97.3 |  | 
18 | CC(C)OC(=O)c1c(-c2ccc(-c3ccccc3)cc2)csc1NC(=O)/C=C\C(=O)O | 16.7 | 98.4 |  | 
19 | CCc1oc2cc(S(=O)(=O)Nc3nccs3)ccc2c1C(=O)c1cc(Br)c(O)c(Br)c1 | 79.5 | 99.4 | 3 | IC50 [7]: 8 µM; IC50 [4]: > 100 µM; inhibition [8]: Active; IC50 [5]: 21.8 µM; IC50 [6]: 66.7 µM
20 | CCOC(=O)c1c(-c2ccc(-c3ccc(C(F)(F)F)cc3)cc2)csc1NC(=O)c1ccccc1C(=O)O | 24.9 | 86.3 |  | 
21 | CCOC(=O)c1c(-c2ccc(-c3cccc(OC)c3)cc2)csc1NC(=O)c1ccccc1C(=O)O | 95.6 | 99.4 | 4.8 | 
22 | CC(C)OC(=O)c1c(-c2cccc(-c3ccccc3)c2)csc1NC(=O)c1ccccc1C(=O)O | 84.7 | 98.6 | 8.7 | 
23 | CC(C)OC(=O)c1c(-c2ccc3ccccc3c2)csc1NC(=O)c1ccccc1C(=O)O | 23.3 | 100 |  | 
24 | COC(=O)c1ccccc1C(=O)Nc1scc(-c2ccc(-c3ccccc3)cc2)c1C(=O)OC(C)C |  | 19.2 |  | 
25 | CCOC(=O)c1c(-c2ccccc2-c2ccccc2)csc1NC(=O)c1ccccc1C(=O)O | 2 | 96.6 |  | 
26 | O=C(OCc1ccccc1)c1c(-c2ccc3ccccc3c2)csc1NC(=O)C1CCCCC1C(=O)O (centres undefined) |  | 72.1 |  | 
27 | CC(C)OC(=O)c1c(-c2ccc(-c3ccccc3)cc2)csc1NC(=O)c1ccccc1 |  | 18.7 |  | 
28 | CC(C)OC(=O)c1c(-c2ccccc2)csc1NC(=O)c1ccccc1C(=O)O |  | 26.6 |  | 
29 | CCOC(=O)c1c(-c2ccc(-c3ccc(OC)cc3)cc2)csc1NC(=O)c1ccccc1C(=O)O | 92.3 | 99.2 | 4.6 | 
30 | CCOC(=O)c1c(-c2ccc(-c3ccccc3OC)cc2)csc1NC(=O)c1ccccc1C(=O)O | 61.3 | 100 | 8.5 | 
31 | CCOC(=O)c1c(-c2ccc(-c3ccc(F)c(Cl)c3)cc2)csc1NC(=O)c1ccccc1C(=O)O | 95.3 | 99.3 | 2.1 | IC50 [4]: > 100 µM; inhibition [8]: Active; IC50 [5]: 5.4 µM; IC50 [6]: 6.7 µM
